This passage reports IC50 results from ChEMBL document CHEMBL2406910, “Structures and potential antitumor activity of sesterterpenes from the marine sponge Hyrtios communis” (J Nat Prod, 2013).

The test system of one test is T47D. Description: Antiproliferative activity against human T47D cells after 48 hrs by SRB assay. Format: functional, cell-based. In a few lines: (§1)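 Human breast tumor T47D and MDA-MB-231 cells (ATCC) were treated with compounds for 48 h, and proliferation/viability was measured. […] Cycloheximide and rotenone served as positive controls.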
For orientation: In SRB staining, fixed cells bind dye roughly in proportion to their protein.

Another test concerns MDA-MB-231. Put plainly: Antiproliferative activity against human MDA-MB-231 cells after 48 hrs by SRB assay. Type of test: functional, cell-based. To be noted: MDA-MB-231, 48 h. In a few lines:
as §1

Test [1] can be described thus: Inhibition of hypoxia-induced HIF-1 activation in human T47D cells by luciferase reporter gene assay. Format: cell-based. The essentials: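 T47D cells carrying the reporter were incubated under hypoxia (1% O2) for 16 h while exposed to a range of compound concentrations. […] Cycloheximide and rotenone served as positive controls.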
For orientation: In a reporter assay the amount or activity of a reporter protein is the signal.

Consider `CC1=C(CC/C(C)=C/CC/C(C)=C/C[C@@H](O)C2=CC(=O)OC2)C(C)(C)CCC1`, for which the 50% inhibitory concentration (IC50) with T47D and in the test on MDA-MB-231 was more than 10 µM in each case.

As to `CC(=O)CCCC(C)(C)C(=O)CC/C(C)=C/CC/C(C)=C/CCC1=CC(=O)OC1O` (configuration not stated), the IC50 in the test on T47D and in the test with MDA-MB-231 was more than 10 µM each time.

As for `CC1=C(CC/C(C)=C/CC/C(C)=C/CCC2=CC(=O)OC2O)C(C)(C)CCC1O` (configuration not stated), the IC50 in the test with T47D and with MDA-MB-231 was more than 10 µM each time.

As for `C=C(CCC1=C(C)CCCC1(C)C)C(O)CC/C(C)=C/CCC1=CC(=O)OC1O` (configuration not stated), the half-maximal inhibitory concentration (IC50) with T47D was more than 10 µM; in test [1] it was 7.1 µM; in the test on MDA-MB-231, more than 10 µM.

Take `CC1=C(CC/C(C)=C/CC/C(C)=C/C[C@@H](O)C2=CC(=O)OC2)C(C)(C)C(=O)CC1`: the concentration for half-maximal inhibition (IC50) was more than 10 µM in the test with T47D, 3.2 µM in test [1] and more than 10 µM in the test on MDA-MB-231.

With `CC(=O)O[C@H](C/C=C(\C)CC/C=C(\C)CCC1=C(C)CCC(=O)C1(C)C)C1=CC(=O)OC1`, the IC50 in the test on T47D is more than 10 µM; in test [1], 3.5 µM; with MDA-MB-231, more than 10 µM.

For `CC1=C(CC/C(C)=C/CC/C(C)=C/CCC2=CC(=O)OC2O)C(C)(C)C(=O)CC1` (configuration not stated), the IC50 is more than 10 µM in the test on T47D, 6.2 µM in test [1] and more than 10 µM with MDA-MB-231.

As to `CC1=C(CCC(C)(O)/C=C/C/C(C)=C/CCC2=CC(=O)OC2O)C(C)(C)CCC1` (configuration not stated), the IC50 in the test on T47D and in the test on MDA-MB-231 was more than 10 µM each time.

Regarding `C=C1CCCC(C)(C)C1(O)CC/C(C)=C/CC/C(C)=C/CCC1=CC(=O)OC1O` (configuration not stated), the IC50 in the test with T47D and in the test on MDA-MB-231 was more than 10 µM in each case.

In the case of `CC1=C(CC/C(C)=C/CC/C(C)=C/CCC2=CC(=O)OC2O)C(C)(C)CCC1=O` (configuration not stated) [ACANTHOLIDE B], the half-inhibitory concentration (IC50) with T47D and in the test with MDA-MB-231 was more than 10 µM each time.

On to `CC1=C(CC/C(C)=C/CC/C(C)=C/CCC2=CC(=O)OC2O)C(C)(C)CCC1` (configuration not stated) [LUFFARIELLOLIDE], for which the 50% inhibitory concentration (IC50) in the test with T47D amounted to 5.1 µM; in test [1], 3.6 µM; in the test with MDA-MB-231, 4.5 µM.

As a reminder, the IC50 is the point on the concentration scale where inhibition reaches its midpoint. A low value points to higher potency.
